Laboratory results as given in ChEMBL document CHEMBL3259728, “Design, synthesis and biological evaluation of some novel substituted quinazolines as antitumor agents” (2014).

Key:
Assay type in all cases: functional
[1] = Growth inhibition of human BT549 cells assessed as cell growth at 10^-5 M after 48 hrs by SRB assay; settings: BT-549, 48 h, read-out: Activity
How it was run: (§1)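 Five-dose NCI panel protocol. Each dose (10^-4 to 10^-8 M, 10-fold steps) was given as 48 h continuous exposure, and protein was measured by SRB staining. Percentage growth at each level is [(Ti−Tz)/(C−Tz)]×100, where Tz is time-zero absorbance and C is untreated control.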

[2] = Growth inhibition of human UACC257 cells assessed as cell growth at 10^-8 M after 48 hrs by SRB assay; settings: UACC-257, 48 h, read-out: Activity
SW-620 = assay: Growth inhibition of human SW620 cells assessed as cell growth at 10^-8 M after 48 hrs by SRB assay; settings: SW-620, 48 h, read-out: Activity
HT-29 [3] = assay: Growth inhibition of human HT-29 cells assessed as cell growth at 10^-8 M after 48 hrs by SRB assay; settings: HT-29, 48 h, read-out: Activity
K562 = assay: Growth inhibition of human K562 cells assessed as cell growth at 10^-8 M after 48 hrs by SRB assay; settings: K562, 48 h, read-out: Activity
SNB-75 = assay: Growth inhibition of human SNB75 cells assessed as cell growth at 10^-5 M after 48 hrs by SRB assay; settings: SNB-75, 48 h, read-out: Activity
HT-29 [4] = assay: Growth inhibition of human HT-29 cells assessed as cell growth at 10^-5 M after 48 hrs by SRB assay; settings: HT-29, 48 h, read-out: Activity
DU-145 = assay: Growth inhibition of human DU145 cells assessed as cell growth at 10^-6 M after 48 hrs by SRB assay; settings: DU-145, 48 h, read-out: Activity
SK-MEL-5 = assay: Growth inhibition of human SK-MEL-5 cells assessed as cell growth at 10^-6 M after 48 hrs by SRB assay; settings: SK-MEL-5, 48 h, read-out: Activity
[5] = Growth inhibition of human LOXIMVI cells assessed as cell growth at 10^-6 M after 48 hrs by SRB assay; settings: LOX IMVI, read-out: Activity
[6] = Growth inhibition of human UO31 cells assessed as cell growth at 10^-5 M after 48 hrs by SRB assay; settings: UO-31, 48 h, read-out: Activity
[7] = Growth inhibition of human OVCAR3 cells assessed as cell growth at 10^-5 M after 48 hrs by SRB assay; settings: OVCAR-3, 48 h, read-out: Activity
NCI-H226 = assay: Growth inhibition of human NCI-H226 cells assessed as cell growth at 10^-6 M after 48 hrs by SRB assay; settings: NCI-H226, 48 h, read-out: Activity
NCI-H23 = assay: Growth inhibition of human NCI-H23 cells assessed as cell growth at 10^-7 M after 48 hrs by SRB assay; settings: NCI-H23, 48 h, read-out: Activity
[8] = Cytotoxicity against human NCI-ADR-RES cells after 48 hrs by SRB assay
How it was run: (§2)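 NCI 60-cell-line panel of human tumour lines from nine cancer types. Continuous 48 h exposure at five 10-fold dilutions from 10^-4 to 10^-8 M, with 5-FU as positive control. SRB protein stain read spectrophotometrically at time zero, untreated control and each concentration. GI50, TGI and LC50 were derived from the [(Ti−Tz)/(C−Tz)]×100 growth relations, and out-of-range values are given as > or < the tested limits.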

HT-29 [9] = assay: Growth inhibition of human HT-29 cells assessed as cell growth at 10^-6 M after 48 hrs by SRB assay; settings: HT-29, 48 h, read-out: Activity
[10] = Cytotoxicity against human UO31 cells after 48 hrs by SRB assay; settings: UO-31, 48 h
How it was run: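 NCI 60-cell-line panel, 48 h continuous exposure to five 10-fold dilutions from 10^-4 to 10^-8 M. SRB protein staining was read spectrophotometrically, with time-zero, untreated-control and treated absorbances. GI50, TGI and LC50 were derived from the percentage-growth formulas. Values outside the tested range are expressed as more or less than the maximum or minimum concentration.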

MCF7 [11] = assay: Cytotoxicity against human MCF7 cells after 48 hrs by SRB assay; settings: MCF7, 48 h; how it was run: as §2
[12] = Growth inhibition of human BT549 cells assessed as cell growth at 10^-7 M after 48 hrs by SRB assay; settings: BT-549, 48 h, read-out: Activity; how it was run: as §1
[13] = Growth inhibition of human Hs578T cells assessed as cell growth at 10^-7 M after 48 hrs by SRB assay; settings: Hs-578T, read-out: Activity
SK-OV-3 [14] = assay: Growth inhibition of human SKOV3 cells assessed as cell growth at 10^-7 M after 48 hrs by SRB assay; settings: SK-OV-3, 48 h, read-out: Activity
IGROV-1 = assay: Growth inhibition of human IGROV1 cells assessed as cell growth at 10^-7 M after 48 hrs by SRB assay; settings: IGROV-1, 48 h, read-out: Activity
SK-MEL-28 = assay: Growth inhibition of human SK-MEL-28 cells assessed as cell growth at 10^-7 M after 48 hrs by SRB assay; settings: SK-MEL-28, 48 h, read-out: Activity
[15] = Growth inhibition of human LOXIMVI cells assessed as cell growth at 10^-7 M after 48 hrs by SRB assay; settings: LOX IMVI, read-out: Activity
SN12C = assay: Growth inhibition of human SN12C cells assessed as cell growth at 10^-8 M after 48 hrs by SRB assay; settings: read-out: Activity
KM12 = assay: Cytotoxicity against human KM12 cells after 48 hrs by SRB assay; settings: KM12, 48 h; how it was run: as §2
MCF7 [16] = assay: Growth inhibition of human MCF7 cells assessed as cell growth at 10^-4 M after 48 hrs by SRB assay; settings: MCF7, 48 h, read-out: Activity
PC-3 = assay: Growth inhibition of human PC3 cells assessed as cell growth at 10^-4 M after 48 hrs by SRB assay; settings: PC-3, 48 h, read-out: Activity
SK-OV-3 [17] = assay: Growth inhibition of human SKOV3 cells assessed as cell growth at 10^-4 M after 48 hrs by SRB assay; settings: SK-OV-3, 48 h, read-out: Activity
[18] = Growth inhibition of human UACC62 cells assessed as cell growth at 10^-4 M after 48 hrs by SRB assay; settings: UACC-62, 48 h, read-out: Activity
[19] = read-out: LC50 (the source's name)
[20] = read-out: pLC50 (the source's name) (converted)

Which results are given for `Cc1ccc(-c2nc3ccc(Cl)cc3c(=O)n2/N=C/c2ccccc2)cc1`?
growth at 10 µM [1]: 90%; growth at 0.01 µM [2]: 100%; growth at 0.01 µM (SW-620): 96%; growth at 0.01 µM (HT-29 [3]): 100%; growth at 0.01 µM (K562): 96%; growth at 10 µM (SNB-75): 31%; growth at 10 µM (HT-29 [4]): 69%; growth at 1 µM (DU-145): 96%; growth at 1 µM (SK-MEL-5): 77%; growth at 1 µM [5]: 89%; growth at 10 µM [6]: 42%; growth at 10 µM [7]: 34%; growth at 1 µM (NCI-H226): 79%; growth at 0.1 µM (NCI-H23): 89%; GI50 ([8]; read-out: GI50): 8.87 µM; CC50 [8, 19]: > 100 µM; TGI ([8]; read-out: TGI): > 100 µM; GI50 ([8]; read-out: pGI50 (converted)): 8.91 µM; CC50 [8, 20]: > 100 µM; TGI ([8]; read-out: pTGI): > 100 µM; growth at 1 µM (HT-29 [9]): 94%; GI50 ([10]; read-out: GI50): 3.66 µM; CC50 [10, 19]: > 100 µM; TGI ([10]; read-out: TGI): > 100 µM; GI50 ([10]; read-out: pGI50 (converted)): 3.63 µM; CC50 [10, 20]: > 100 µM; TGI ([10]; read-out: pTGI): > 100 µM; GI50 (MCF7 [11]; read-out: GI50): 26.9 µM; CC50 (MCF7 [11]; [19]): > 100 µM; TGI (MCF7 [11]; read-out: TGI): > 100 µM; GI50 (MCF7 [11]; read-out: pGI50 (converted)): 26.9 µM; CC50 (MCF7 [11]; [20]): > 100 µM; TGI (MCF7 [11]; read-out: pTGI): > 100 µM; growth at 0.1 µM [12]: 94%; growth at 0.1 µM [13]: 90%; growth at 0.1 µM (SK-OV-3 [14]): 97%; growth at 0.1 µM (IGROV-1): 78%; growth at 0.1 µM (SK-MEL-28): 97%; growth at 0.1 µM [15]: 93%; growth at 0.01 µM (SN12C): 104%; GI50 (KM12; read-out: GI50): > 100 µM; CC50 (KM12; [19]): > 100 µM; TGI (KM12; read-out: TGI): > 100 µM; GI50 (KM12; read-out: pGI50 (converted)): > 100 µM; CC50 (KM12; [20]): > 100 µM; TGI (KM12; read-out: pTGI): > 100 µM; growth at 100 µM (MCF7 [16]): 38%; growth at 100 µM (PC-3): 49%; growth at 100 µM (SK-OV-3 [17]): -37%; growth at 100 µM [18]: 32%
